CYP2C9 act = activators of human CYP2C9 | AID 1024 | activation factor at 5 µM | 96,000 compounds, 1.4% hits | recombinant CYP2C9, luciferin-H conversion, luminescence; stronger effect = higher value; factor 1 = untreated enzyme, 0 = blocked;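 active means activation factor of 2 or more for CYP2C9 at a 5 µM dose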
Target sequence (P11712 whole entry, looked up): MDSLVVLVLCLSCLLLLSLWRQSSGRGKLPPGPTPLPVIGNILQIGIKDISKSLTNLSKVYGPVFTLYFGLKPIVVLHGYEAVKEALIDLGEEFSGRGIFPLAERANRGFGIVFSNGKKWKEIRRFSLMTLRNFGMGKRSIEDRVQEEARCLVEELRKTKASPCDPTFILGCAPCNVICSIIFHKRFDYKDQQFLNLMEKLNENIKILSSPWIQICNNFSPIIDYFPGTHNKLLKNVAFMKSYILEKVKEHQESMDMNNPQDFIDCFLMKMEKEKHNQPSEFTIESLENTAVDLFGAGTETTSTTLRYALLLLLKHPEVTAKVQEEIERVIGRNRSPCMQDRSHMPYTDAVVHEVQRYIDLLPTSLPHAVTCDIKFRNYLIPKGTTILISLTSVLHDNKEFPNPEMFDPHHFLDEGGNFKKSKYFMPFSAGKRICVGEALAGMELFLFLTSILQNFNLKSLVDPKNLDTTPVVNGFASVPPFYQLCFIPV
CYP2C19 inh = human CYP2C19 inhibition. P33261. CYP2C19 Supersomes, luciferin-H EGE luminescence, 30 min. inhibition, % at 5 µM. 96,000 compounds, 21% hits;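 active means CYP2C19 inhibition above a set limit at 5 µM in the primary screen, cut at about 50% in these data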
CYP2C9 inh = blocks human cytochrome P450 2C9; inhibition, % at 5 µM; 96,000 compounds, 20% hits; CYP2C9 Supersomes, luciferin-H conversion, luminescence;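 active means blocking of liver enzyme CYP2C9 beyond about 50% at 5 µM, limit read from the data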
Cav3 T inh = inhibitors of human Cav3.2 T-type calcium channel; B-score at 10 µM; 100,000 compounds, 4% hits; Cav3.2-expressing cells, Fluo-4 calcium fluorescence FDSS; stronger effect = lower value; O95180;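 active means single-dose well whose peak fluorescence ratio is a statistical outlier from its plate by either plate-standardised score or position-corrected B-score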
CYP2C19 act = activators of human cytochrome P450 2C19; P33261; recombinant CYP2C19, luciferin-H EGE luminescence; stronger effect = higher value; 0 = fully inhibited enzyme, 1 = untreated enzyme; activation factor at 5 µM; 96,000 tested, under 10 active;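 active means activation factor of at least 2 at 5 µM in the primary screen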
Rev-RRE block = disrupts HIV-1 Rev binding to RRE RNA. inhibition, % at 8 µM. P05866. 97,000 compounds, 0.79% hits. Rev peptide-RRE RNA binding, FRET. AID 704;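 active means inhibition above the screen-wide mean plus 3 SD, cut at about 35% in these data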
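Assay system: Labelled RRE RNA duplex and labelled Rev peptide | Times: 5 min preincubation and 15 min binding, 25 °C | Detection: FRET, ex 480 nm, em 540 and 671 nm | Evaluation: % inhibition of FRET ratio versus controls | Benchmarks: DMSO wells as 0% and neomycin B wells as 100% inhibition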
Hits are given with their value; – = inactive; · = not tested or not shown. Sampled rows, rich in hits. Any-hit rate of the full collection: about 27%.

SMILES	CYP2C9 act	CYP2C19 inh	CYP2C9 inh	Cav3 T inh	CYP2C19 act	Rev-RRE block
O=C(COC(=O)CCC(=O)c1cccs1)Nc1cccc(S(=O)(=O)N2CCOCC2)c1	–	63.8	–	–	–	–
Cc1nc(COC(=O)c2c(C)nn(-c3ccccc3)c2C)cs1	–	–	69	–	–	–
CCOC(=O)c1c(NC(=O)C2c3ccccc3Oc3ccccc32)sc(C(C)=O)c1C	–	–	94	–	–	–
CC(C)(C)NC(=O)CSc1nnc(C2CC2)n1Cc1ccccc1	–	–	–	–	–	·
COc1ccc(C2=CC(=O)OC3(CCCCC3)O2)cc1	–	95	88	–	–	–
NC(=O)c1c(NC(=O)CSc2nnc(-c3ccco3)n2-c2ccccc2)sc2c1CCC2	–	69	94	–	–	·
O=C(CN(c1ccccc1)S(=O)(=O)c1ccc(F)cc1)N1CCCCCC1	–	–	–	–	–	–
COc1ccc(N2CCN(C(=O)CSc3ccccc3)CC2)cc1	–	–	–	–	–	–
CNNCc1ccc(C(=O)NC(C)C)cc1	·	·	·	–	·	·
O=C(CCS(=O)(=O)c1cccc2nonc12)NCCc1ccccc1	–	53	–	–	–	·
CC(C)CC(c1nnnn1C1CCCC1)N1CCN(C(=O)c2ccco2)CC1 (configuration not stated)	–	–	–	–	–	–
Cc1cccc(CCNC(=O)C2CCN(S(=O)(=O)c3c(C)nn(C)c3C)CC2)c1	–	–	–	–	–	–
COc1cc(C(O)P(=O)(OC2CCCCC2)c2ccc(N(C)C)cc2)cc(OC)c1OC (configuration not stated)	–	84	–	·	–	–
O=C(O)Cc1ccc2c(c1)N(S(=O)(=O)c1cccc(C(F)(F)F)c1)CC(C(=O)O)O2 (configuration not stated)	–	–	–	–	–	–
O=S(=O)(Nc1ccc(F)cc1)N1CCCCCC1	–	99	67	–	–	–
COc1ccccc1CN(Cc1nc2ccccc2c(=O)[nH]1)S(=O)(=O)c1ccc(C)cc1	–	70	74	–	–	–
CCCSc1nc2c(c(=O)n1CC)SC(C)C2 (configuration not stated)	–	–	–	·	–	–
CCN(CC)c1ccc(NC(=O)CN2CCN(c3nc(C)cc(C)n3)CC2)cc1	–	–	–	-4.2	–	·
O=C(NCCN1CCN(c2ccccc2)CC1)C1CCN(S(=O)(=O)c2cccc3nonc23)CC1	–	52.2	–	–	–	–
c1ccc(OCCOc2ccccc2-c2nnco2)cc1	–	91	75	–	–	–
CCOC(=O)c1sc(NC(=O)CSc2ncn(-c3ccccc3)n2)nc1C	–	–	–	–	–	–
Cn1cccc1Cc1nnc(SCC(=O)Nc2ccc3c(c2)OCO3)n1CCc1ccccc1	–	55.4	57.3	-9.23	–	·
CC/C(=C1/C(=O)CC(C)(C)C(C(=O)OC)C1=O)N1CCCC1 (configuration not stated)	–	–	–	–	–	·
O=S(=O)(Nc1cccc(CCc2ccccn2)c1)c1ccc2ccccc2c1	–	99	–	-4.4	–	–
COC(=O)CSc1nnc(-c2cccs2)n1-c1ccc(Cl)cc1	–	81	–	–	–	–
SMILES	CYP2C9 act	CYP2C19 inh	CYP2C9 inh	Cav3 T inh	CYP2C19 act	Rev-RRE block
Cc1ccccc1NC(=O)N(CCc1nc2ccccc2[nH]1)Cc1ccccc1	·	·	·	-4	·	–
N#CC(c1ccc(Cl)cc1)c1ccc(Cl)nn1 (configuration not stated)	–	53	–	–	–	–
CCn1c2ccccc2c2cc(NC(=O)C(C)Oc3ccc(OC)cc3)ccc21 (configuration not stated)	–	69	–	–	–	–
COc1ccc(NC(C)=O)cc1NC(C)C(=O)Nc1cccc2ccccc12 (configuration not stated)	–	66.7	82.0	–	–	–
Cc1ccc(CCN2CC(C(=O)NCCCOC(C)C)CC2=O)cc1 (configuration not stated)	–	–	–	–	–	–
COc1cc(/C=N/NC(=O)c2c(-c3ccccc3)noc2C)ccc1O	–	52	77	–	–	–
COc1ccc(C2=CC3=C(Br)C(=O)C(C)(OC(=O)c4cnc5ccccc5n4)C(=O)C3=CO2)cc1 (configuration not stated)	·	·	·	–	·	·
